PKD1 kinase inh: inhibitors of human PKD1 kinase, biochemical, fluorescence polarization. PKD1 kinase fluorescence polarization assay. 200,000 tested, 0.056% active. inhibition, % (concentration not given with the values); in the data active = inhibition above about 50%
Wee1 degr inh: Wee1 degradation inhibitors, primary screen, cell-based, HeLa, Wee1K328M-luciferase, luminescence; Wee1-like protein kinase (Homo sapiens), P30291; 220,000 tested, 1.2% active; HeLa Luc-Wee1K328M stability; 100% = proteasome inhibitor MG132 effect; AID 1321, 2008; reporter increase, % at 5 µM;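 active = activation above the mean of all tested compounds plus 3 SD, set per screening run, cut at about 8.8% in these data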;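 also: cells exposed to compound for 20 h before luminescence read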
Target sequence (P30291 whole entry K328M): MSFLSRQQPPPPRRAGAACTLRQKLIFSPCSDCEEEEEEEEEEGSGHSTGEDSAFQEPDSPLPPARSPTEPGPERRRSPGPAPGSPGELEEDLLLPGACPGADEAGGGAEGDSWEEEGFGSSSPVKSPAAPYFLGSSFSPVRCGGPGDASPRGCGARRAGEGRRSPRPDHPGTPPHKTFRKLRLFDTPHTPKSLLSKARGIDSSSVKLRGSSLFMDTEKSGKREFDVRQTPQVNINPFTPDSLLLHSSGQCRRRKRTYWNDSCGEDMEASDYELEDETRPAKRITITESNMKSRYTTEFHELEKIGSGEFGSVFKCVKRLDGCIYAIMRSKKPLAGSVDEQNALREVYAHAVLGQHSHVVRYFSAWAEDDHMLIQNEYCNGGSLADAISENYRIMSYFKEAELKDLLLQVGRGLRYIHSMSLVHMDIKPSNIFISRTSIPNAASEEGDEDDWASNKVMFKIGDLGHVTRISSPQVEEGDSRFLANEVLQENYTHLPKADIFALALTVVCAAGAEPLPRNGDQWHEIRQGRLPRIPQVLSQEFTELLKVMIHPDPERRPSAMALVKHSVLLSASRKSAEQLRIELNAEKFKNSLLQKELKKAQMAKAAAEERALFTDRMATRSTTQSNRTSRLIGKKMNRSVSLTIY
FLuc inhib CS: firefly luciferase enzyme inhibitors, primary screen, artefact control for luciferase-based inhibitor screens, biochemical, luminescence, ATPLite; Luciferin 4-monooxygenase (Photinus pyralis), P08659; 200,000 tested, 1.5% active; AID 1006, 2008; inhibition, % at 10 µM; 10 min;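 active = inhibition above about 50% when tested at 10 µM, limit read from the data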
PPC-1+TRAIL kill: compounds killing PPC-1 cancer cells with TRAIL present, primary screen, TRAIL potentiator project, ATPLite luminescence, uHTS | cell killing (% activity), % at 4 µM or 5 µM | PPC-1 cells + TRAIL, ATPLite viability luminescence | 220,000 tested, 0.41% active;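 active = cell killing above 50% in the first pass at 4 µM, then a duplicate retest at 5 µM averaging 50% or more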
FLuc act counter: FLuc activators, initial screening, artefact control for FLuc-dependent activation tests, biochemical, ATPlite luminescence; 200,000 tested, under 10 active; activation factor at 10 µM; ATPlite luciferase biochemical, 10 min; 0 = ATP-free wells, 1 = DMSO control;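 active = luciferase activation factor, scaled between plate controls, of at least 2 with compound at 10 µM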
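System: luciferase plus luciferin reagent, cell-free; medium: PBS as buffer for the ATP substrate; dosing: test compounds dosed from 2 mM stocks in 100% DMSO; timing: 10 min post-reagent at room temperature; measured by: luminescence measurement of luciferase light output; evaluation: luciferase activation, seen as luminescence increase over controls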
C8 TRAIL sens: viability loss with TRAIL in NB7+C8 cells, primary screen, TRAIL sensitizer project, cell-based, ATPlite luminescence; 360,000 tested, 1% active; inhibition (viability loss, TRAIL sensitization), % at 10 µM; AID 624354, 2012;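 active = compounds causing at least 50% loss of cell viability in the single-dose screen, relative to plate controls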
A number is an active result; – = inactive; · = no result shown. Hits are enriched below; roughly 2.2% of the tested compounds scored in any of these assays.

SMILES	PKD1 kinase inh	Wee1 degr inh	FLuc inhib CS	PPC-1+TRAIL kill	FLuc act counter	C8 TRAIL sens
COc1cccc(N2CCN(C(=O)CN3C(=O)NC(C)(c4ccc5ccccc5c4)C3=O)CC2)c1 (configuration not stated)	·	·	·	·	·	–
Cc1ccc(-n2nnc(-c3cccnc3)n2)cc1	·	·	·	·	·	–
COc1ccc(C(=O)NC(CCSC)C(=O)NC2CC2)cc1 (configuration not stated)	·	·	·	·	·	–
O=C(Nc1ccc(-c2nc3ccccc3[nH]2)cc1)C1CCCO1 (configuration not stated)	–	–	89.6	–	–	73.0
O=C(O)CSc1nc2ccccc2c(=O)[nH]1	–	–	–	–	–	–
Cn1c(-c2ncc(F)cc2F)cc2onc(-c3c(F)cccc3Cl)c2c1=O	·	·	·	·	·	–
CCOc1ccc(-c2ccc3nnc(SCC(=O)NCC4CCCO4)n3n2)cc1 (configuration not stated)	·	·	·	·	·	–
CCc1ccc(NC(=S)N2CCCCCCC2)cc1	–	–	54	–	–	–
O=C(COc1ccccc1)Nc1cccc(-c2ccc(N3CCOCC3)nn2)c1	·	·	·	·	·	70
COc1cc(SC)ccc1C(=O)NCCOc1ccc(F)cc1	–	10.1	–	–	–	–
COc1ccc(NC(=O)c2cc(-c3ccccc3Cl)on2)cc1OC	·	·	·	·	·	–
O=C(NNc1nc2c(F)cccc2s1)c1cc(=O)c2ccccc2o1	–	–	55	–	–	–
O=C(COCc1ccccc1)N[C@@H]1c2ccccc2CC[C@@H]1OCc1ccccc1	·	·	·	·	·	–
CN(C)c1ccc(C=Nc2ccccc2)cc1	–	–	–	–	–	–
CC(=O)Nc1ccc(NC(=O)COc2ccc(Br)cc2C)cc1	–	–	–	–	–	–
C=C(C)c1cc2c(ccc3ccc(=O)oc32)o1	·	·	·	·	·	87
Cc1ccsc1/C=N/Nc1nc(=O)[nH]nc1C	–	–	52	–	–	–
CC(C)c1ccc(-n2c(-c3ccccc3)c[n+]3c2CCc2ccccc2-3)cc1	–	–	–	–	–	52.8
Cc1csc(NC(=S)NC(=O)c2ccccc2)n1	·	·	·	·	·	71.8
Cc1ccc(S(=O)(=O)CCC(=O)NNC(=O)CN(C)S(=O)(=O)c2ccc(C)cc2)cc1	·	·	·	·	·	–
O=C(Nc1cccc(Cl)c1)Nc1cccc(C(=O)O)c1	·	–	·	–	·	–
Nc1c(C(=O)O)cnc2c(-c3ccc(Cl)cc3)cnn12	–	–	58	–	–	–
CCOc1ccc(C(=O)Nc2nnc(SCC(=O)NCC3CCCO3)s2)cc1 (configuration not stated)	·	·	·	·	·	92.0
CN(CC(=O)Nc1ccc(F)c(F)c1F)C(=O)Cc1ccc(S(=O)(=O)N2CCOCC2)s1	·	·	·	·	·	–
CCCCCCCCCCCCCCCC[n+]1cccc(C(=O)N(CC)CC)c1	–	–	–	–	–	–
SMILES	PKD1 kinase inh	Wee1 degr inh	FLuc inhib CS	PPC-1+TRAIL kill	FLuc act counter	C8 TRAIL sens
CCS(=O)(=O)N1Cc2ccccc2CC1C(=O)Nc1cccc(C)c1 (configuration not stated)	–	9.9	–	–	–	–
O=C(Nc1nncs1)c1cccnc1Cl	–	–	–	–	–	–
Cc1cccc(OCC(=O)Nc2cc(NC(=O)COc3cccc(C)c3C)cc(C(=O)O)c2)c1C	·	·	·	·	·	–
CC1OC(CC(=O)O)CC2=C1C(=O)c1c(O)cccc1C2=O (configuration not stated)	·	·	·	·	·	92
CCOC(=O)c1sc(NC(=S)NC(=O)c2ccccc2)nc1C	–	–	–	–	–	–
Cc1ccc(Cn2nc(C)c3cc(C(=O)OCC(N)=O)sc32)cc1	–	9.8	–	–	–	–
O=C(Nc1ccc(Cl)cc1)Nc1ccccc1C(=O)O	–	–	90	·	–	75
Cc1ccc(C(=O)COC(=O)c2cnccn2)cc1	–	–	–	–	–	–
Cc1ncsc1C(=O)N1N=C2/C(=C/c3ccc(N4CCOCC4)cc3)CCCC2C1c1ccc(N2CCOCC2)cc1 (configuration not stated)	–	9.0	–	–	–	–
COc1ccc(/C=C/C(=O)c2ccc3c(c2)OCO3)c(OC)c1	–	29	78	–	–	56
O=C1c2ccccc2C(=O)c2[nH]c(=O)[nH]c21	·	·	·	·	·	75
COc1ccc(N2CCN(C(=O)CN(C3CCCCC3)S(C)(=O)=O)CC2)cc1	–	9.1	–	–	–	–
COC(=O)C(C)N1C(=O)S/C(=C/c2cc(C)n(C(C)C)c2C)C1=O (configuration not stated)	–	9.4	51	–	–	–
NC(=O)c1ccccc1NC(=O)NC1CCCCC1	–	10.5	–	–	–	–
COc1ccc(C(CNC(=O)CCNC(=O)c2ccc(Br)cc2)N2CCOCC2)cc1 (configuration not stated)	·	·	·	·	·	–
Cc1ccccc1-n1c(C)cc(/C=C(\C#N)C(=O)NCC2CCCO2)c1C (configuration not stated)	–	–	75	55	–	–
COc1ccccc1C(=O)C1CCCN(C(=O)CSc2ccccn2)C1 (configuration not stated)	–	10.3	–	–	–	–
COCCSc1nnc(NC(=O)C(C)(C)C)s1	–	8.8	–	–	–	–
CCOc1ccc(C(=O)Nc2ccc3c(c2)OCCO3)cc1	·	·	·	·	·	55
C=C(C)c1cccc(C(C)(C)NC(=O)N(Cc2ccccc2)Cc2ccco2)c1	–	16.2	–	–	–	–
O=c1cc(-c2ccccc2)nc2nc(-c3ccco3)[nH]n12	–	–	72	–	–	–
CCN1C/C(=C\c2cc(OC)c(OC)c(OC)c2)C2=NN(c3ccccc3)C(c3cc(OC)c(OC)c(OC)c3)C2C1 (configuration not stated)	·	·	·	·	·	–
Cc1ccc(C(=O)Nc2ccc(N3CCN(C)CC3)cc2)cc1C	·	·	·	·	·	–
COCCNC(=O)/C(C#N)=C/c1cc(C)n(-c2ccc(C)cc2)c1C	–	–	72	–	–	62
COc1ccc(-c2cc(N3C(=O)Nc4ccccc4N3O)n[nH]2)cc1	–	–	–	–	–	–
SMILES	PKD1 kinase inh	Wee1 degr inh	FLuc inhib CS	PPC-1+TRAIL kill	FLuc act counter	C8 TRAIL sens
O=C(NC1=NCCS1)c1cc(-c2ccc(F)cc2)nc2ccccc12	–	–	–	–	–	–
Cc1nc2ccc(Br)cn2c1C(=O)N/N=C\c1ccccc1Cl	·	·	·	·	·	–
COc1ccccc1C(=O)NC(CCSC)C(=O)Nc1ccc(C)c(S(=O)(=O)N2CCOCC2)c1 (configuration not stated)	·	·	·	·	·	–
Cc1ccc(CN2CCC(n3nccc3NC(=O)c3ccccc3C)CC2)o1	·	·	·	·	·	–
COc1ccc(Cc2nnc(N/N=C/c3ccc(O)cc3O)[nH]c2=O)cc1OC	–	–	–	–	–	51
O=C(Nc1cc(=O)[nH]c2ncnn12)c1ccco1	·	–	·	–	·	–
COc1cccc2sc(N)nc12	·	·	·	·	·	–
COc1cccc(/C=C/C(=O)c2ccc3c(c2)OCCO3)c1OC	·	·	·	·	·	71
COC(=O)c1ccc(N/C=C/C(=O)c2ccccc2)cc1	·	·	·	·	·	54.6
Cc1ccc(C(=O)ONc2ccc(N=NC(=O)c3ccccc3O)cc2)cc1	–	–	–	–	–	–
CCOc1ccc(NC(=O)c2sc(NC(C)=O)c(C(=O)OC)c2C)cc1	–	–	–	–	–	–
COc1ccccc1NC(=O)N(CCCN1CCOCC1)Cc1cc2cc3c(cc2[nH]c1=O)OCO3	·	·	–	–	–	–

Assay outcomes as filed in PubChem BioAssay.
